Laboratory results: ChEMBL document CHEMBL1131102, “A new series of highly potent growth hormone-releasing peptides derived from ipamorelin” (J Med Chem, 1998)
“And” between values parts separate entries of the source, which are not always exact repeats. Equal values may be shown once. Non-standard residues stand in square brackets, D forms with d. Residues, ends and D or L forms follow the SMILES beside them. d2Nal = N[C@H](Cc1ccc2ccccc2c1)C(=O)O; 3Amb = NCc1cccc(C(=O)O)c1; Aib = CC(C)(N)C(=O)O

What was measured:
Rattus norvegicus [1] = assay: (§1) Tested in vivo for GH-releasing potency against anesthetized male rats; format: functional; design: unit not given here
How it was run: (§2)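 Male or female rats (250 ± 25 g) were anesthetized with pentobarbital ip (50 mg/mL, 1.2 mL/kg). After 15 min, orbital blood was taken, then compound was given as an iv tail-vein bolus (2 mL/kg) and blood sampled again at 10 min. Rat GH was assayed in heparinized plasma. At least five doses, six rats per dose. ED50 by Hill fit; Emax as % of GHRP-6.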

Rattus norvegicus [2] = assay: as §1; format: functional; how it was run: as §2
Rattus norvegicus [3] = species on record: Rattus norvegicus; assay: Tested in vitro for GH-releasing potency against rat pituitary cells.; format: functional; conditions: Pituitary gland cell
How it was run: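 Rat pituitaries were trypsin-dispersed into single cells and cultured 3 days, then washed and stimulated 15 min with secretagogue. Supernatant GH was measured by rat GH SPA. EC50 came from a Hill fit of release above basal; Emax as % of GHRP-6 maximum. Mean ± SEM of 1–5 experiments.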

Rattus norvegicus [4] = assay: Compound was tested in vivo for GH-releasing potency against anesthetized female rats; format: functional; how it was run: as §2
Rattus norvegicus [5] = assay: Tested in vivo for GH-releasing potency against anesthetized female rats; format: functional; how it was run: as §2
Canis familiaris [6] = assay: Area under curve was measured after po administration into Beagle dog; format: ADME, organism-based, Canis lupus familiaris; conditions: in vivo
How it was run: (§3)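 Fasted (overnight) male and female Beagle dogs; dosed po by gavage (2.7 or 1.8 mg/kg) and iv as a hind-leg-vein bolus (0.5 mg/kg), with a 1-week washout between routes. Vehicle was citrate/phosphate buffer, pH 5.0. EDTA blood was drawn from a front-leg vein up to 6 h. Plasma compound was measured by HPLC-UV after solid-phase extraction. AUC(0–6 h); f = AUCpo·doseiv/(AUCiv·dosepo).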

Canis familiaris [7] = assay: Area under curve was measured after iv administration into Beagle dog; format: ADME, organism-based, Canis lupus familiaris; conditions: in vivo; how it was run: as §3
[8] = Oral bioavailability in dog (Beagle); format: ADME, organism-based, Canis lupus familiaris; conditions: in vivo; how it was run: as §3
Canis familiaris [9] = assay: Basal GH release was measured after 1.8 mg/kg po administration into Beagle dogs; format: functional, Canis lupus familiaris
How it was run: (§4)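 Fasted (overnight) Beagle dogs were given compound in citrate/phosphate buffer, pH 5.0, either as a 0.5 mg/kg iv bolus in a hind-leg vein or by po gavage (2.7 or 1.8 mg/kg). Iv and po dosing were separated by a 1-week washout. EDTA blood was drawn from a front-leg vein at intervals up to 6 h. Plasma GH was measured by porcine GH ELISA.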

Sus scrofa [10] = species on record: Sus scrofa; assay: (§5) Compound was tested for GH-releasing potency against female Danish slaughter swine.; format: functional, organism-based
How it was run: (§6)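 Swine with jugular catheters received single iv injections in increasing doses (range 0.03–500 nmol/kg), five doses per experiment at 24-h intervals. Vehicle was phosphate/citrate buffer diluted in saline with 0.5% porcine serum albumin. Blood was sampled from 1 h before to 3 h after dosing; pGH by ELISA. Basal-adjusted Cmax was fitted (Hill or Michaelis–Menten) for ED50; six swine.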

Sus scrofa [11] = species on record: Sus scrofa; assay: as §5; format: functional; how it was run: as §6
Canis familiaris [12] = assay: Basal GH release was measured after 0.5 mg/kg iv administration into Beagle dogs; format: functional, Canis lupus familiaris; how it was run: as §4
Canis familiaris [13] = assay: Basal GH release was measured after 2.7 mg/kg po administration into Beagle dogs; format: functional, Canis lupus familiaris; how it was run: as §4
[14] = Rattus norvegicus, read-out: Emax

SMILES | EC50 (Rattus norvegicus [3]) [nM] | ED50 (Rattus norvegicus [1]) | Emax (Rattus norvegicus [3]) [%] | further results
CN(C(=O)[C@@H](Cc1ccc2ccccc2c1)NC(=O)[C@H](Cc1c[nH]cn1)NC(=O)C(C)(C)N)[C@H](Cc1ccccc1)C(=O)N[C@@H](CCCCN)C(N)=O | 2 | 1.8 | 100 | Emax (Rattus norvegicus [2]): 90%
CN(C(=O)c1cccc(CN)c1)[C@H](Cc1ccc2ccccc2c1)C(=O)N(C)[C@H](Cc1ccccc1)C(N)=O | 115 | – | 85 | –
CNC(=O)[C@@H](Cc1ccccc1)N(C)C(=O)[C@@H](Cc1ccc2ccccc2c1)N(C)C(=O)[C@H](Cc1c[nH]cn1)NC(=O)C(C)(C)N | 3.8 | – | 110 | –
NCCCC[C@H](NC(=O)[C@@H](Cc1ccccc1)NC(=O)[C@@H](Cc1ccc2ccccc2c1)NC(=O)c1cccc(CN)c1)C(N)=O (H-[3Amb][d2Nal][dF]K-NH2) | – | >4800 | 85 | –
C[C@H](NC(=O)[C@@H](Cc1c[nH]c2ccccc12)NC(=O)[C@@H](N)Cc1c[nH]cn1)C(=O)N[C@@H](Cc1c[nH]c2ccccc12)C(=O)N[C@H](Cc1ccccc1)C(=O)N[C@@H](CCCCN)C(N)=O (H-H[dW]AW[dF]K-NH2) | 2.2 | – | 100 | ED50 (Sus scrofa [11]): 0.0039 µmol/kg; Emax (Sus scrofa [11]): 100%; Emax (Rattus norvegicus [5]): 60% and 100%
CN(C(=O)[C@H](Cc1c[nH]cn1)NC(=O)C(C)(C)N)[C@H](Cc1ccc2ccccc2c1)C(=O)N(C)[C@H](Cc1ccccc1)C(=O)N[C@@H](CCCCN)C(N)=O | 1.5 | – | 85 | ED50 (Rattus norvegicus [4]): 14 nmol/kg
CNC(=O)[C@@H](Cc1ccccc1)N(C)C(=O)[C@@H](Cc1ccc2ccccc2c1)N(C)C(=O)c1cccc(CN)c1 | 40 | – | 110 | –
CC(C)(N)C(=O)N[C@@H](Cc1c[nH]cn1)C(=O)N[C@H](Cc1ccc2ccccc2c1)C(=O)N[C@H](Cc1ccccc1)C(=O)N[C@@H](CCCCN)C(N)=O [IPAMORELIN] (H-[Aib]H[d2Nal][dF]K-NH2) | 1.3 | 85 | 85 | bioavailability [8]: 4%; Basal GH (Canis familiaris [13]): 5.4 ng/mL; ED50 (Sus scrofa [11]): 0.0023 µmol/kg; Emax (Sus scrofa [11]): 88%; Emax (Rattus norvegicus [2]): 120%; Basal GH (Canis familiaris [12]): 1.6 ng/mL
CN(C(=O)[C@@H](Cc1ccc2ccccc2c1)N(C)C(=O)c1cccc(CN)c1)[C@@H](CO)Cc1ccccc1 | 265 | – | 75 | ED50 (Rattus norvegicus [4]): > 1000 nmol/kg
C[C@H](NC(=O)[C@@H](Cc1ccc2ccccc2c1)NC(=O)[C@@H](C)N)C(=O)N[C@@H](Cc1c[nH]c2ccccc12)C(=O)N[C@H](Cc1ccccc1)C(=O)N[C@@H](CCCCN)C(N)=O [PRALMORELIN] (H-[dA][d2Nal]AW[dF]K-NH2) | 1.8 | – | 85 | ED50 (Sus scrofa [11]): 0.0006 µmol/kg; Emax (Sus scrofa [11]): 75%; Emax (Rattus norvegicus [5]): 90%; Emax (Rattus norvegicus [5]; [14]): 100%

Second part, led by results:

EC50 (Rattus norvegicus [3]) [nM] | SMILES | ED50 (Rattus norvegicus [1]) | Emax (Rattus norvegicus [3]) [%] | further results
85 | NCCCC[C@H](NC(=O)[C@@H](Cc1ccccc1)NC(=O)[C@@H](Cc1ccc2ccccc2c1)NC(=O)c1ccccc1CN)C(N)=O | – | 60 | –
5 | CN(C(=O)c1cccc(CN)c1)[C@H](Cc1ccc2ccccc2c1)C(=O)N(C)[C@H](Cc1ccccc1)C(=O)N[C@@H](CCCCN)C(N)=O | – | 80 | ED50 (Rattus norvegicus [4]): 146 nmol/kg; Emax (Rattus norvegicus [5]; [14]): 100%
0.5 | CN(C(=O)[C@@H](Cc1ccc2ccccc2c1)NC(=O)c1cccc(CN)c1)[C@H](Cc1ccccc1)C(=O)N[C@@H](CCCCN)C(N)=O | 80 | 80 | AUC (Canis familiaris [6]): 48 ng·h/mL; AUC (Canis familiaris [7]): 137 ng·h/mL; bioavailability [8]: 10%; Basal GH (Canis familiaris [9]): 1.2 ng/mL; ED50 (Sus scrofa [10]): 2 nM/kg; Emax (Sus scrofa [11]): 70%; Emax (Rattus norvegicus [2]): 90%; Basal GH (Canis familiaris [12]): 1.2 ng/mL
170 | CN(C(=O)[C@@H](Cc1ccc2ccccc2c1)NC(=O)c1cccc(CN)c1)[C@H](Cc1ccccc1)C(N)=O | – | 85 | ED50 (Rattus norvegicus [4]): > 1000 nmol/kg
10 | CNCc1cccc(C(=O)N[C@H](Cc2ccc3ccccc3c2)C(=O)N[C@H](Cc2ccccc2)C(=O)N[C@@H](CCCCN)C(N)=O)c1 | 65 | 85 | Emax (Rattus norvegicus [2]): 30%
110 | NCCCC[C@H](NC(=O)[C@@H](Cc1ccccc1)NC(=O)[C@@H](Cc1ccc2ccccc2c1)NC(=O)c1ccc(CN)cc1)C(N)=O | – | 50 | –
